Screens: PubChem, The Scripps Research Institute Molecular Screening Center
An excerpt weighted towards active compounds, which were near 4.3% of everything screened.
TAAR1 ag: human TAAR1 agonists, primary screen, Fluo-8 calcium fluorescence, CHO RD-HGA16 cells; Trace amine-associated receptor 1 (Homo sapiens), Q96RJ0; vehicle wells 0%, saturating PEA agonist 100%; activation, % at 3 µM; 360,000 tested, 0.99% active; AID 624467, 2012;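 active = activation above the mean activation of all test compounds in the run plus 3 SD, cut at about 38% in these data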
Target sequence (Q96RJ0 whole entry, looked up): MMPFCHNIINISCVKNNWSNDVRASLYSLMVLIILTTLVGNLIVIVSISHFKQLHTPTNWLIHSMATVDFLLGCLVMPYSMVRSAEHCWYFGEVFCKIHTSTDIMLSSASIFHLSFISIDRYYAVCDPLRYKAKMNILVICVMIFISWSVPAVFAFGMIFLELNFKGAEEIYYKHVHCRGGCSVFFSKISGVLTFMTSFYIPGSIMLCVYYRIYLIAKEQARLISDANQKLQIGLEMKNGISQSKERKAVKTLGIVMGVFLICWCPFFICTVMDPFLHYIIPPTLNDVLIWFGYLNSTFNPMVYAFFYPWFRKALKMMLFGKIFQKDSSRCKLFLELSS
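Signal – calcium-sensitive Fluo-8 signal, excitation 470-495, emission 515-575 nm · System – RD-HGA16 (CHO) cells co-expressing Gα16 and hTAAR1 · Incubation – 17-24 h seeding, 75 min 37 °C dye, 30 min RT · Compound dosing – 3 µM single concentration · Repeats – no replicates (n 1)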
OX1R antag-1: OX1R (HCRTR1) antagonists, primary screen, fluorescence, CHO/OX1R cells, Fluo-8 calcium, orexin A | Orexin/Hypocretin receptor type 1 (Homo sapiens), O43613 | Fluo-8 calcium fluorescence | inhibition, % at 5 µM | 330,000 tested, 0.43% active;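 active = inhibition above its plate's threshold, mean inhibition of all tested compounds on the plate plus 3 SD, cut at about 37% in these data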
OX1R antag-2: antagonists of human orexin 1 receptor (OX1R); Orexin/Hypocretin receptor type 1 (Homo sapiens), O43613; OX1R-expressing cells, FRET antagonist read-out; inhibition, % at 6.6 µM; 330,000 tested, 1.8% active; in the data active = inhibition mostly above about 38%, no sharp cut-off; inactive = mostly below about 40%
GalR3 antagonist: GalR3 antagonists in HEK293 cells, primary screen, cell-based, fluorescence readout | Galanin receptor type 3 (Homo sapiens), O60755 | 360,000 tested, 0.44% active | HEK293 GalR3-CNG cAMP membrane potential fluorescence; galR3 body fused to GalR1 C-terminus | inhibition, % at 3 µM;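 active = inhibition above the screen-wide average plus 3 SD, cut at about 13% in these data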;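 note: forskolin and galanin both at EC90 stimulate the cells; cAMP rise reported by CNG channel membrane potential dye signal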
CHO parental Ca: ATP-evoked calcium signal inhibitors, parental CHO, primary screen, counter-screen for OX1R antagonist project, cell-based, fluorescence, Fluo-8 calcium dye; parental CHO-K1, ATP-induced calcium, Fluo-8 fluorescence; inhibition, % at 5.6 µM; 330,000 tested, 0.63% active;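 active = inhibition above that plate's mean sample inhibition plus 3 SD, cut at about 26% in these data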
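Test system: untransfected parental CHO cell line; also added: ATP stimulus; dosing: 5.6 µM, single dose; signal: calcium-sensitive Fluo-8 fluorescence; measure: percent inhibition of ATP-evoked calcium rise, normalized to controls; benchmarks: low control ATP plus DMSO, high control DMSO only; replication: one well per compound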
TAAR1 antagonist: human TAAR1 antagonists, primary screen, Fluo-8 calcium fluorescence, CHO RD-HGA16 cells; antagonist; inhibition, % at 3 µM; 360,000 tested, 1.5% active; AID 624466, 2012;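 active = inhibition above a per-plate cutoff, the mean inhibition of test compounds on that plate plus 3 SD, cut at about 49% in these data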
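System: RD-HGA16 CHO cells with stable hTAAR1 and Gα16 | Probe or stimulus: EC80 β-phenethylamine stimulus | Dosing: 3 µM, single point | Times: Dye loading 75 min at 37 °C, then 30 min room temperature | Measured by: Fluo-8 calcium-sensitive fluorescence | Read-out basis: % inhibition of agonist calcium response | Replicates: n of 1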
GalR3 antag conf: GalR3 antagonist hit confirmation, cell-based, fluorescence, triplicate; 1,600 tested, 59% active; inhibition, % at 3 µM; HEK293 GalR3 CNG cAMP biosensor, membrane potential fluorescence; galR3 fused to GalR1 carboxy tail; challenged with forskolin and galanin at EC90; shares compounds with GalR3 antagonist;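 active = inhibition above the primary screen's cutoff, the mean inhibition of all screened compounds plus 3 SD, cut at about 13% in these data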
CNG parental: nonspecific cAMP agonists in parental HEK-CNG cells, counter-screen for GalR3 antagonist project, cell-based, fluorescence, high throughput | activation, % at 3 µM | 1,600 tested, 10% active | AID 652268, 2013 | shares compounds with GalR3 antagonist | HEK293-CNG parental cells, cAMP membrane potential fluorescence; normalised: DMSO wells 0%, forskolin wells 100%; in the data active = activation above about 1.3%
A number is an active result; – = inactive; · = no result shown.

SMILES	TAAR1 ag	OX1R antag-1	OX1R antag-2	GalR3 antagonist	CHO parental Ca	TAAR1 antagonist	GalR3 antag conf	CNG parental
O=C1c2cccc(OCc3ccc(F)cc3)c2CCN1Cc1ccc(F)cc1	–	–	–	20	–	–	38	–
CCOc1ccc(Br)cc1S(=O)(=O)N1CCC(C(N)=O)CC1	–	–	–	17.7	–	–	–	–
COc1ccc(-c2ccc(C(=O)NCc3ccncc3)c3occc23)c(C)c1	–	·	·	90	·	–	103	–
N#C/C(=C\c1cc2c(cc1Br)OCO2)c1ccc(C(=O)O)cc1	–	–	–	17	100	–	–	1.2
COC(=O)[C@]12C[C@H](CC(=O)N3CCN(C(=O)C4CC4)CC3)C(=O)N(Cc3ccccc3)C1=C[C@H](C(C)C)O[C@@H]2C1CC1	–	·	·	–	·	–	·	·
NC(=O)CC(NC(=O)Cc1cccc2ccccc12)c1ccc(NCCN2CCCCC2)c([N+](=O)[O-])c1 (configuration not stated)	–	–	–	–	–	–	·	·
COC(=O)N1C[C@@H]2Oc3nccnc3O[C@@H]2C[C@@H]1c1ccccc1Br	–	·	·	–	·	–	·	·
Cc1oc(-c2ccc(Cl)cc2)nc1CSCC(=O)NC1CCN(Cc2ccccc2)CC1	–	–	–	96	–	–	106	–
O=C(CN1CCN(Cc2ccc3c(c2)OCO3)CC1)Nc1ccc2c(c1)OCO2	–	–	–	–	–	–	·	·
CCOc1ccc(C(=O)NNC(=O)c2cc(S(=O)(=O)N3CCOCC3)ccc2Cl)cc1	–	–	–	–	–	–	·	·
CCc1nc2ccc(C(=O)Nc3ccc4c(c3)OCC(=O)N4)cn2c1N(CC)CCOC	–	·	·	15.3	·	–	–	–
O=C(NNS(=O)(=O)c1ccc([N+](=O)[O-])cc1)C(=O)Nc1cccc(C(=O)O)c1	–	–	–	–	–	–	·	·
Cc1cnc(N2C(=O)c3ccc([N+](=O)[O-])cc3C2=O)s1	–	–	–	–	–	–	·	·
COc1ccc(C(=O)NCC2CCN(C(=O)C(=O)c3cc4ccccc4o3)CC2)c(OC)c1	–	·	·	–	·	–	·	·
CN(C)S(=O)(=O)c1ccc(Cl)c(C(=O)Nc2ccccc2[N+](=O)[O-])c1	–	–	–	–	–	–	·	·
COc1ccccc1NS(=O)(=O)c1ccc(N/N=C(\C)C(C)C)c([N+](=O)[O-])c1	–	–	–	33	–	–	13	–
COc1ccccc1N1CCN(C(=O)c2ccc3c(=O)n(Cc4ccc5c(c4)OCO5)c(=O)[nH]c3c2)CC1	·	–	–	·	–	·	·	·
COc1ccc(CCN(C)C(=O)Cc2ccc(-c3ccccc3)cc2)cc1OC	–	–	–	35.2	–	–	62.8	–
CCSc1nc2ccccc2n1CCC(=O)O	–	–	–	–	–	–	·	·
CCOC(=O)C[C@@H]1OC[C@H](C)N1S(=O)(=O)c1ccc(C)cc1	–	·	·	–	·	–	·	·
C[C@H](CO)N1C[C@H](C)[C@@H](CN(C)CC2CC2)Oc2c(NC(=O)C3CC3)cccc2C1=O	–	·	·	–	·	–	·	·
